# APP transl inh – inhibitors of APP translation via 5'UTR reporter, primary screen, APP 5'UTR luciferase, SH-SY5Y cells; SH-SY5Y APP 5'UTR-luciferase reporter, luminescence; inhibition, % at 2 µM; 190,000 tested, 0.82% active;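 active = inhibition above a set limit, derived from the sample mean plus 3 SD, cut at about 45% in these data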
# MT stabilize HCS – microtubule stabilizers in HeLa cells, primary screen, imaging, high-content imaging | HeLa tubulin immunostaining HCS, 24 h; share of cells brighter than vehicle mean+2SD | % tubulin-high responders, % at 10 µM | 200,000 tested, 0.83% active | AID 2205, 2009;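 active = plate Z-score above 3 for both tubulin-high and condensed-nucleus cell shares, with cell loss under 80%, at 10 µM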;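 also: anti alpha tubulin signal scored within the nucleus-defined area of each cell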
# IEC-6 cytotox – cytotoxicity in IEC-6 intestinal epithelial cells, primary screen, cytotoxicity control for KLF5 inhibitor project, cell-based, luminescence; IEC-6 cytotoxicity, luminescence viability; inhibition, % at 5 µM; 290,000 tested, 0.78% active;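 also: 0% = plate median of test compound wells and 100% = cytotoxic reference compound wells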
# BaF3 parental – parental Ba/F3 cell viability inhibition, counter-screen for JAK2V617F inhibitor project, murine pro-B, CellTiter-Glo luminescence; CellTiter-Glo ATP luminescence; inhibition, % at 5.6 µM; 220,000 tested, 1.1% active;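 active = inhibition above a per-campaign cutoff, the mean inhibition of all tested compounds plus 3 SD, cut at about 27% in these data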;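 also: 0% = DMSO wells and 100% = JAK Inhibitor I control wells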
# Ba/F3 V617F tox – reduced viability of JAK2V617F-dependent Ba/F3 cells, primary screen, JAK2V617F inhibitor project, cell-based, Ba/F3 EpoR-JAK2V617F, luminescence; inhibition, % at 5.6 µM; ATP luminescence; 220,000 tested, 1.1% active;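 active = inhibition above the campaign mean plus 3 SD over all tested compounds, cut at about 24% in these data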;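 also: cytokine-independent growth of Ba/F3 cells driven by EpoR plus mutant JAK2; 0% = DMSO-treated cells and 100% = JAK inhibitor I control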
# b-catenin transl – modulators of beta-catenin nuclear translocation, primary screen, imaging, HeLa cells, immunofluorescence, high-content; nuclear translocation activity, % at 5 µM; 190,000 tested, 0.3% active; AID 1665, 2009;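 active = nuclear translocation activity above 50% at 5 µM, with a well cell count of 50 or more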;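 also: per-cell ratio of nuclear to cytoplasmic median beta-catenin stain intensity; plate controls were DMSO negative control for no effect and GSK-3 inhibitor IX positive control for full effect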
#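 Read-out: Nuclear/cytoplasmic beta-catenin signal ratio, % activation | Assay system: Human HeLa cell line | Times: 24 h compound exposure at 37°C, 5% CO2 | Signal: Fluorescence imaging of beta-catenin antibody stain plus DAPI | Dosing: 5 µM primary, 0.02–20 µM confirmation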
# IEC-6 cytotox cf – cytotoxic compounds in IEC-6 epithelial cells, confirmation, cytotoxicity control, cell-based, luminescence; shares compounds with IEC-6 cytotox; IEC-6 rat intestinal epithelial viability; inhibition, % at 5 µM; 1,900 tested, 63% active;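 also: 0% = vehicle and 100% = reference cytotoxic drug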
# Starred values were filed as active, the others as inactive; . = no result given. Most compounds without a hit are left out; they make up all but 2.2% or so of the library. Rule as the data show it, unless noted: active = inhibition above about 22%; inactive = the rest.
SMILES,APP transl inh,MT stabilize HCS,IEC-6 cytotox,BaF3 parental,Ba/F3 V617F tox,b-catenin transl,IEC-6 cytotox cf
Cc1ccc(-c2c[n+](CC(=O)Nc3ccc(C)cc3C)c3n2CCC3)cc1,.,.,1.2,2.2,-1.3,0.4,.
CCOc1c(Br)cc(CNc2ccc3c(c2)OCCO3)cc1OC,93.6*,12.5,76.3*,77.1*,80.1*,132.4*,53.6*
Cc1cccc(CS(=O)(=O)c2ncc(Cl)c(C(=O)NCc3ccccc3)n2)c1,.,.,61.6*,.,.,.,29.3*
NC(=O)CN1C(=O)C(=O)N(Cc2ccccc2Cl)C1=O,.,.,43.8*,.,.,.,-6.7
COc1ccc(CN(C)c2ncnc3sccc23)c(OC)c1OC,.,.,23.0*,.,.,.,9.8
CC(C)(C)NC(=O)CN(C(=O)CCC(=O)Nc1nccs1)c1cccc(C(F)(F)F)c1,.,.,-1.6,.,.,.,.
CCOCCCNC(=O)C(NC(=O)Cc1cccs1)c1ccc(OC)cc1 (centres undefined),6.3,3.6,-3.9,2.2,-0.6,5.8,.
CCOc1ccc(N(CC(=O)NCCc2ccc(C)cc2)S(=O)(=O)c2c(C)noc2C)cc1,.,.,1.6,.,.,.,.
CC(C)c1c(C(=O)N/N=C/c2ccc(C(F)(F)F)cc2)nnn1-c1nonc1N,.,.,8.9,.,.,.,.
CCc1cc(C(=O)NC2CCCc3c2cnn3-c2cccc(C)c2C)n(C)n1 (centres undefined),.,.,31.2*,.,.,.,24.9*
OCC1(Cc2ccccc2F)CCCN(CC2CCCCC2)C1 (centres undefined),.,.,-2.2,.,.,.,.
Cc1cccc2cc3c(nc12)SC(=NCC1CCCO1)N(Cc1ccco1)C3 (centres undefined),2.0,32.5*,88.5*,8.9,8.6,2.9,3.5
Cc1ccccc1OCc1ccc(C(=O)N2CC(C)OC(C)C2)o1 (centres undefined),.,.,4.7,.,.,.,.
CC(Sc1nnc2ccccn12)C(=O)Nc1ncc(Cl)cc1Cl (centres undefined),-5.8,3.2,4.5,-0.6,2.7,-1.6,.
O=C(NCc1ccccc1C(F)(F)F)C1CCC(=O)N(CCCc2ccccc2)C1 (centres undefined),.,.,-0.7,.,.,.,.
COC(=O)CS(=O)(=O)c1nnc([C@H](Cc2ccccc2)NC(=O)OC(C)(C)C)o1,22.9,2.1,1.2,1.2,-2.6,-0.5,.
CCOc1cc(S(=O)(=O)NCc2ccncc2)ccc1Cl,1.6,4.7,24.0*,84.3*,63.9*,-1.4,19.9
CCN(CC)CCOc1ccc2c(c1)C(=NO)c1cc(OCCN(CC)CC)ccc1-2,33.3,3.4,37.4*,18.9,17.7,0.2,21.1
CS(=O)(=O)c1ncc(Cl)c(C(=O)Nc2ccc(OC(F)F)cc2)n1,.,.,99.2*,.,.,.,28.6*
COc1ccc(NC(=O)/C(Cl)=C(/Cl)S(=O)Cc2ccccc2Cl)cn1 (centres undefined),94.2*,20.6,102.3*,103.5*,101.5*,-4.2,85.7*
CNC(=O)c1ccc(S(=O)(=O)c2ccc(Cl)cc2)c(NC(C)=O)c1,.,.,-1.4,.,.,.,.
Oc1ccc(N=Nc2ccccc2C(F)(F)F)c2cccnc12,.,.,44.6*,.,.,.,13.7
CCS(=O)(=O)c1ncc(Cl)c(C(=O)Nc2ccc(S(=O)(=O)N(C)c3ccccc3)cc2)n1,.,.,101.0*,.,.,.,27.7*
COn1c(-c2ccccc2)nc2ccc(Cl)cc21,.,2.6,-3.7,0.8,-1.4,-0.5,.
CCCOc1ccc(C(=O)C(c2ccccc2)N2CCOCC2)cc1 (centres undefined),3.9,5.7,1.6,3.7,-0.6,0.8,.
SMILES,APP transl inh,MT stabilize HCS,IEC-6 cytotox,BaF3 parental,Ba/F3 V617F tox,b-catenin transl,IEC-6 cytotox cf
Cc1ccc(NC(=O)COCC(=O)Nc2ccc(F)cc2)cc1,.,.,0.3,.,.,.,.
Cc1cnc(CNC(=O)c2ccc3oc(C(C)C)nc3c2)[nH]1,.,.,-8.9,.,.,.,.
C(=N\Nc1nc(Nc2ccccc2)nc(N2CCOCC2)n1)/c1c[nH]c2ccccc12,21.4,7.8,85.6*,66.7*,78.1*,.,97.2*
CCCc1nnc(NC(=O)CCC(=O)N2CCN(c3ccccc3)CC2)s1,.,.,1.9,.,.,.,.
COc1ccc(OCc2cc(C(=O)NC3CCOC(C)(C)C3)no2)c2ccccc12 (centres undefined),.,.,41.8*,.,.,.,0.8
CC(=O)/C(C#N)=C1\NC(=O)C(Cc2ccccc2)S1 (centres undefined),5.3,2.3,75.9*,1.6,-0.7,-3.0,51.4*
Cc1nc2c3cc(Cl)ccc3n(CCN3CCCCC3)c2s1,11.7,24.5*,41.4*,35.6*,15.8,96.7*,16.7
Cc1ccc(N/C(N)=N/c2nc(C)cc(C)n2)cc1,3.9,2.3,6.2,3.5,-1.5,3.1,.
c1cn(CCCNc2ncnc3sc4c(c23)CCC4)cn1,-9.6,4.7,14.4,4.6,4.5,-2.0,.
CC(C)c1ccc(/C=C/C2=NNC(=O)CC2)cc1,-164.7,6.1,54.8*,29.8*,37.9*,6.2,37.0*
COc1ccc(/C=N/Nc2nnc(C)n2N)cc1OC,-3.1,.,101.6*,10.6,6.7,0.2,4.0
COc1ccc(C(C)(C)NC(=O)C2CCC(=O)N(C3CCCC3)C2)cc1OC (centres undefined),.,.,5.6,.,.,.,.
COc1ccc(N2CCCC2)c(NC(=O)c2ccc([N+](=O)[O-])o2)c1,.,.,32.7*,.,.,.,12.5
COCCNC(=O)CN1N=C(c2ccc(OC)cc2)CCC1=O,.,.,-1.7,.,.,.,.
COc1ccc(/C=N\N=C2/SC(CC(=O)O)C(=O)N2c2ccc(O)cc2)cc1OC (centres undefined),-4.8,1.6,-10.0,3.8,-1.8,0.6,.
COc1ccc(Nc2c3ccccc3nc3ccccc23)cc1,.,.,73.6*,.,.,.,31.1*
CCC(CC)C(=O)c1c[nH]c(C(=O)NN)c1,88.4*,2.5,29.8*,12.8,4.0,-1.6,6.2
CCCC(=O)NC(c1ccc(Cl)cc1)c1ccc2cccnc2c1O (centres undefined),.,.,40.5*,.,.,.,66.9*
COc1ccc(-c2nc3ccccc3n2Cc2ccccc2)cc1,0.1,1.3,2.6,-0.7,-4.8,.,.
COc1cc(-c2noc(C)c2C#Cc2ccccn2)cc(OC)c1OC,.,.,81.9*,.,.,.,61.6*
COc1cc(C2=NOC(C(=O)NCc3ccco3)C2)cc(OC)c1OC (centres undefined),6.3,23.0*,25.5*,51.0*,43.5*,59.6*,43.6*
O=C(Nc1nc2c(s1)CCCC2)C1CCCN1C(=O)c1cccs1 (centres undefined),6.0,2.6,-2.7,3.3,2.7,-6.5,.
O=C(O)CSc1cc(NS(=O)(=O)c2ccc(Br)cc2)c2ccccc2c1O,.,.,53.5*,.,.,.,-3.3
CCn1ccc(C(=O)Nc2ccc3c(c2)CCC3)n1,.,.,13.1,.,.,.,.
Cc1cc(C)n(-c2nc3ccccc3c(=O)n2OCC#N)n1,.,.,85.5*,.,.,.,51.8*
SMILES,APP transl inh,MT stabilize HCS,IEC-6 cytotox,BaF3 parental,Ba/F3 V617F tox,b-catenin transl,IEC-6 cytotox cf
Cc1ccc(Nc2nc(N/N=C/c3c[nH]c4ccccc34)nc(N3CCOCC3)n2)cc1,31.8,6.6,90.1*,61.7*,80.2*,16.5,93.9*
CCOc1ccc(C2=Nn3c(nnc3-c3ccc(OC)cc3)SC2)cc1,95.0*,39.6*,34.4*,57.2*,72.6*,106.1*,51.6*
O=[N+]([O-])c1cccc(C=Nc2cccc3ccccc23)c1O,.,.,31.6*,.,.,.,12.2
Cc1cc(C)c2nc(-c3ccncc3)cc(C(=O)N3CCN(Cc4ccccc4Cl)CC3)c2c1,.,.,-3.3,.,.,.,.
COc1ccc(C(=O)/C=C2\Sc3ccccc3N2C)cc1,-195.2,1.6,-2.3,4.4,2.4,0.3,.
CS(=O)(=O)c1ccc(C(=O)N2CC(=O)Nc3ccccc32)cc1,.,.,3.8,.,.,.,.
CN1CCc2c(sc(NC(=O)c3cc(Cl)sc3Cl)c2C(N)=O)C1,.,.,5.1,.,.,.,.
